In ChEMBL document CHEMBL2321866 (J Med Chem, 2013):
Active and inactive are the calls of the source. The calls are words filed in the database; no cut-off is given here.

Columns and labels:
Cannabinoid receptor 2 [1] = biological target: T1, Cannabinoid receptor 2 (Homo sapiens, UniProt P34972); assay: Displacement of [3H]CP-55,940 from CB2 receptor (unknown origin) after 1 hr by scintillation counting analysis
Homo sapiens = organism: Homo sapiens; assay: Selectivity index, ratio of Ki for CB1 receptor (unknown origin) to Ki for CB2 receptor (unknown origin)
Cannabinoid receptor 1 = Cannabinoid receptor 1 (Homo sapiens, UniProt P21554)
Cannabinoid receptor 2 [2] = biological target: T1, Cannabinoid receptor 2; assay: Inverse agonist activity at human CB2 receptor expressed in CHO cells assessed as increase in forskolin-induced cAMP production after 45 mins in presence of phosphodiesterase inhibitor RO20-1724; assay type: functional, cell-based
RAW264.7 [3] = assay: Inhibition of RANKL-induced osteoclastogenesis in mouse RAW264.7 cells after 5 days by TRAP assay; assay type: functional, cell-based
Method in brief: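 RAW 264.7 cells, 3×10^3 per well, grown 24 h in αMEM/10% FBS, then switched to medium with RANKL (15 ng/mL) plus compound (0.1–10 µM). After 5 days cells fixed and TRAP-stained; TRAP+ cells with more than three nuclei scored as osteoclasts. Mean of three experiments in triplicate.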

RAW264.7 [4] = assay: Cytotoxicity against mouse RAW264.7 cells assessed as cell viability at 5 to 10 uM after 3 days by MTT assay; assay type: cell-based; conditions: raw264.7, 72 h
Method in brief: (§1)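 Survival measured by MTT and expressed as percent of vehicle control. Mean ± S.E.M. of experiments run in triplicate.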

RAW264.7 [5] = assay: Inhibition of RANKL-induced osteoclastogenesis in mouse RAW264.7 cells at 1 uM after 5 days by TRAP assay relative to control; assay type: functional
Method in brief: (§2)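 RAW 264.7 murine monocytic cells were seeded at 3 × 10^3 per well and cultured 24 h in αMEM with 10% FBS. Medium was then replaced with the same medium containing RANKL (15 ng/mL) plus test compound. […] Mean of three experiments, each in triplicate.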

RAW264.7 [6] = assay: Inhibition of RANKL-induced osteoclastogenesis in mouse RAW264.7 cells at 10 uM after 5 days by TRAP assay relative to control; assay type: functional; conditions: RAW264.7, 120 h; method in brief: as §2
RAW264.7 [7] = assay: Cytotoxicity against mouse RAW264.7 cells assessed as cell viability at 2.5 uM after 3 days by MTT assay relative to vehicle-treated control; assay type: cell-based; conditions: raw264.7, 72 h; method in brief: as §1
RAW264.7 [8] = assay: Cytotoxicity against mouse RAW264.7 cells assessed as cell viability at 5 uM after 3 days by MTT assay; assay type: cell-based; conditions: raw264.7, 72 h; method in brief: as §1
RAW264.7 [9] = assay: Inhibition of RANKL-induced osteoclastogenesis in mouse RAW264.7 cells at 0.1 uM after 5 days by TRAP assay relative to control; assay type: functional; conditions: RAW264.7, 120 h; method in brief: as §2
RAW264.7 [10] = assay: Cytotoxicity against mouse RAW264.7 cells assessed as cell viability at […] after 3 days by MTT assay; assay type: cell-based; conditions: raw264.7, 72 h

T1 sequence (P34972 whole entry): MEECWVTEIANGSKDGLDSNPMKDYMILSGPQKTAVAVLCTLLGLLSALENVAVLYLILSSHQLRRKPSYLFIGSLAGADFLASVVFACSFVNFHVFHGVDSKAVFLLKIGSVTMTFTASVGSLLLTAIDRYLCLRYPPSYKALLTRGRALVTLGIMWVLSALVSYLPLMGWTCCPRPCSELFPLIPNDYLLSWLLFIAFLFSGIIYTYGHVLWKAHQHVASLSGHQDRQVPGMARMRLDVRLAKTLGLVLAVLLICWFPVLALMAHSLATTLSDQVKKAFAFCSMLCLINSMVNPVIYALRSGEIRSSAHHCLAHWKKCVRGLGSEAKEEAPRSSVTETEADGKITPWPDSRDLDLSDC
Sequence of Cannabinoid receptor 1 (P21554 whole entry): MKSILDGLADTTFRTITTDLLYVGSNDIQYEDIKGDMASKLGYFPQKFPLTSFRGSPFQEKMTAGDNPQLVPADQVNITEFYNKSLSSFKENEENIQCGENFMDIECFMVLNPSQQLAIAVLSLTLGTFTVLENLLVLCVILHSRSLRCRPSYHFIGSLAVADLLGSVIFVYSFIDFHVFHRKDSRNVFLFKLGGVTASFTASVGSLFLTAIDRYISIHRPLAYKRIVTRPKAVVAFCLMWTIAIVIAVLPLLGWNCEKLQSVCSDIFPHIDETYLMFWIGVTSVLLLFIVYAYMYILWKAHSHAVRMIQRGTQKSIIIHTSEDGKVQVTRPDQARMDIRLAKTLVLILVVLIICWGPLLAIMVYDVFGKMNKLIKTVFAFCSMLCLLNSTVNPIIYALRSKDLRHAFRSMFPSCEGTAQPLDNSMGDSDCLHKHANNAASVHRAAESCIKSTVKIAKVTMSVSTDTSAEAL

Structure (SMILES) | Ki (Cannabinoid receptor 2 [1]; read-out: Ki) | Ratio Ki (Homo sapiens) | other results
CCN(CC)c1ccc(CN([C@]23C[C@H]4C[C@H](C[C@H](C4)C2)C3)S(=O)(=O)c2ccc(C(C)C)cc2)cc1 | 457 nM | – | –
CCN(CC)c1ccc(CN(C(=O)Cc2ccc(Cl)cc2)c2ccc(Cl)cc2)cc1 | 136 nM | 147 | –
CCN(CC)c1ccc(CN([C@]23C[C@H]4C[C@H](C[C@H](C4)C2)C3)S(=O)(=O)c2ccc(OC)cc2)cc1 | 137 nM | – | –
CCN(CC)c1ccc(CN([C@]23C[C@H]4C[C@H](C[C@H](C4)C2)C3)S(=O)(=O)c2ccc(Cl)cc2)cc1 | 173 nM | 11 | Ki (Cannabinoid receptor 1): 2030 nM
CCN(CC)c1ccc(CN(C(=O)C2CCCCC2)c2ccc(C)cc2)cc1 | 222 nM | 0.9 | –
CCN(CC)c1ccc(CN(C(=O)Cc2ccccc2)[C@]23C[C@H]4C[C@H](C[C@H](C4)C2)C3)cc1 | 38 nM | > 333 | Ki (Cannabinoid receptor 1): > 20000 nM
CCN(CC)c1ccc(CN([C@]23C[C@H]4C[C@H](C[C@H](C4)C2)C3)S(=O)(=O)c2ccc(F)cc2)cc1 | 25 nM | – | Ki (Cannabinoid receptor 1): 4270 nM; EC50 (Cannabinoid receptor 2 [2]): 268 nM
CCN(CC)c1ccc(CN(c2ccc(C)cc2)S(=O)(=O)c2ccc(OC)cc2)cc1 | 0.5 nM | 2590 | inhibition (RAW264.7 [3]): Dose-dependent effect; Activity (RAW264.7 [4]): Toxic; inhibition at 1 µM (RAW264.7 [5]; RAW264.7, 120 h): 97%; inhibition at 10 µM (RAW264.7 [6]): 100%; Activity (RAW264.7 [7]): Non-toxic; EC50 (Cannabinoid receptor 2 [2]): 42.7 nM; Activity (RAW264.7 [8]): Toxic; inhibition at 0.1 µM (RAW264.7 [9]): 46%
CCN(CC)c1ccc(CN(c2ccc(Cl)cc2)S(=O)(=O)c2ccc(F)cc2)cc1 | 73 nM | 15 | –
CCN(CC)c1ccc(CN(C(=O)Cc2ccc(Cl)cc2)[C@]23C[C@H]4C[C@H](C[C@H](C4)C2)C3)cc1 | – | – | Ki (Cannabinoid receptor 1): > 20000 nM
CCN(CC)c1ccc(CN[C@]23C[C@H]4C[C@H](C[C@H](C4)C2)C3)cc1 | 20000 nM | – | –
CCN(CC)c1ccc(CN(C(=O)C2CCCCC2)c2ccc(Cl)cc2)cc1 | 164 nM | 121 | Ki (Cannabinoid receptor 1): > 20000 nM
CCN(CC)c1ccc(CNc2ccc(Cl)cc2)cc1 | 6740 nM | – | –
CCN(CC)c1ccc(CN(c2ccc(Cl)cc2)S(=O)(=O)c2ccc(OC)cc2)cc1 | 14 nM | > 1430 | Ki (Cannabinoid receptor 1): > 20000 nM; inhibition (RAW264.7 [3]): Dose-dependent effect; Activity (RAW264.7 [4]): Toxic; inhibition (RAW264.7 [5]): Active; inhibition at 10 µM (RAW264.7 [6]): > 95%; Activity (RAW264.7 [7]): Non-toxic; EC50 (Cannabinoid receptor 2 [2]): 16.4 nM; Activity (RAW264.7 [8]): Toxic; Activity (RAW264.7 [10]): Non-toxic
CCCCCCCN(Cc1ccc(N(CC)CC)cc1)S(=O)(=O)CCCC | – | – | Ki (Cannabinoid receptor 2 [1]; read-out: pKi (converted)): 697 nM
CCN(CC)c1ccc(CN([C@]23C[C@H]4C[C@H](C[C@H](C4)C2)C3)S(=O)(=O)c2ccc(C)cc2)cc1 | – | – | Ki (Cannabinoid receptor 1): > 20000 nM
CCN(CC)c1ccc(CN(C(=O)C2CCCCC2)[C@]23C[C@H]4C[C@H](C[C@H](C4)C2)C3)cc1 | 35 nM | > 571 | Ki (Cannabinoid receptor 1): > 20000 nM
Cc1ccc(S(=O)(=O)N(CCc2ccc(Cl)cc2)S(=O)(=O)c2ccc(C)cc2)cc1 | 192 nM | 26 | –
CCN(CC)c1ccc(CN([C@]23C[C@H]4C[C@H](C[C@H](C4)C2)C3)S(=O)(=O)c2cccc(C)c2)cc1 | 19 nM | – | Ki (Cannabinoid receptor 1): 8220 nM; inhibition (RAW264.7 [3]): Dose-dependent effect; inhibition at 10 µM (RAW264.7 [6]): > 95%; Activity (RAW264.7 [10]): Non-toxic
CCN(CC)c1ccc(CN([C@]23C[C@H]4C[C@H](C[C@H](C4)C2)C3)S(=O)(=O)c2ccccc2)cc1 | 84 nM | 130 | Ki (Cannabinoid receptor 1): 11000 nM
CCN(CC)c1ccc(CN(C(=O)Cc2ccc(Cl)cc2)c2ccc(C)cc2)cc1 | 107 nM | 29 | –
CCCCCCCN(Cc1ccc(N(CC)CC)cc1)C(=O)Cc1ccc(Cl)cc1 | 696 nM | – | –
CCN(CC)c1ccc(CN(C(=O)Cc2ccccc2)c2ccc(C)cc2)cc1 | 72 nM | > 277 | Ki (Cannabinoid receptor 1): > 20000 nM
CCCCCCCC(=O)N(Cc1ccc(N(CC)CC)cc1)[C@]12C[C@H]3C[C@H](C[C@H](C3)C1)C2 | 638 nM | – | –

More lines, main results first:

Ki (Cannabinoid receptor 2 [1]; read-out: Ki) | Ratio Ki (Homo sapiens) | Structure (SMILES) | other results
5.8 nM | 37 | CCN(CC)c1ccc(CN(c2ccc(C)cc2)S(=O)(=O)c2cccc(C)c2)cc1 | –
36 nM | 183 | CCN(CC)c1ccc(CN(c2ccc(Cl)cc2)S(=O)(=O)c2ccc(Cl)cc2)cc1 | –
1310 nM | – | CCCCCCCN(Cc1ccc(N(CC)CC)cc1)C(=O)Cc1ccccc1 | –
5.4 nM | – | CCN(CC)c1ccc(CN(c2ccc(C)cc2)S(=O)(=O)c2ccc(C)cc2)cc1 | –
3 nM | – | CCN(CC)c1ccc(CN(c2ccc(C)cc2)S(=O)(=O)c2ccc(Cl)cc2)cc1 | –
5190 nM | – | CCCCCCCN(Cc1ccc(N(CC)CC)cc1)S(=O)(=O)c1ccc(OC)cc1 | –
5.6 nM | 153 | CCN(CC)c1ccc(CN(c2ccc(C)cc2)S(=O)(=O)c2ccc(F)cc2)cc1 | –
1280 nM | – | CCCCCCCN(Cc1ccc(N(CC)CC)cc1)C(=O)c1ccc(N(C)C)cc1 | –
222 nM | – | CCN(CC)c1ccc(CN(c2ccc(Cl)cc2)S(=O)(=O)c2ccc(C(C)C)cc2)cc1 | –
1100 nM | – | CCCCCCCN(Cc1ccc(N(CC)CC)cc1)S(=O)(=O)c1ccc(F)cc1 | –
37 nM | 3.7 | CCN(CC)c1ccc(CN(c2ccc(Cl)cc2)S(=O)(=O)c2ccc(C)cc2)cc1 | –
273 nM | – | CCCCCCCN(Cc1ccc(N(CC)CC)cc1)S(=O)(=O)Cc1ccccc1 | –
> 20000 nM | – | CCCCCCCN(Cc1ccc(N(CC)CC)cc1)S(=O)(=O)c1ccc(OC(C)C)cc1 | –
3.4 nM | 151 | CCN(CC)c1ccc(CN(c2ccc(C)cc2)S(=O)(=O)c2ccccc2)cc1 | EC50 (Cannabinoid receptor 2 [2]): 609 nM
6740 nM | – | CCCCCCCN(Cc1ccc(N(CC)CC)cc1)S(=O)(=O)c1ccc(Cl)cc1 | –
13000 nM | – | CCCCCCCN(Cc1ccc(N(CC)CC)cc1)S(=O)(=O)c1ccc(C(C)C)cc1 | –
2300 nM | – | CCCCCCCN(Cc1ccc(N(CC)CC)cc1)S(=O)(=O)c1cccc(C)c1 | –
> 20000 nM | – | CCCCCCCC(=O)N(CCCCCCC)Cc1ccc(N(CC)CC)cc1 | –
212 nM | – | CCCCCCCN(Cc1ccc(N(CC)CC)cc1)C(=O)C1CCCCC1 | –
2.8 nM | – | CCN(CC)c1ccc(CN(c2ccc(Cl)cc2)S(=O)(=O)c2cccc(C)c2)cc1 | –
4.3 nM | 782 | CCN(CC)c1ccc(CN(c2ccc(C)cc2)S(=O)(=O)c2ccc(C(C)C)cc2)cc1 | –
